Measurements: ChEMBL document CHEMBL3085690, “Naturally occurring antimicrobial peptide OH-CATH30 selectively regulates the innate immune response to protect against sepsis” (J Med Chem, 2013)
Active and inactive are the calls of the source. The calls are words filed in the database; no cut-off is given here. Peptide text beside a SMILES is read from it.

Experiments:
Mus musculus [1] = assay: Stimulation of innate immune response in Kunming mouse assessed as increase of leukocytes in peritoneal lavage at 10 mg/kg, ip after 5 hrs; assay type: functional, organism-based; design: dose 10 mg/kg
Method in brief: (§1)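 Female Kunming mice were given peptide ip at 10 mg/kg. At 5 h, peritoneal cells were recovered by lavage with 2 mL PBS and counted. Cells were stained with anti-F4/80-PE and GR1-FITC for 30 min at room temperature and typed by flow cytometry: neutrophils GR1+/F4/80−, resident monocytes/macrophages GR1−/F4/80+, inflammatory monocytes GR1+/F4/80+. Data are mean ± SD from three mice, unpaired t test.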

Mus musculus [2] = assay: Stimulation of innate immune response in Kunming mouse assessed as protection against bacteria-induced mortality by measuring survival rate at 10 mg/kg, ip measured up to 7 days; assay type: functional, organism-based; design: dose 10 mg/kg
BMDM [3] = assay: Increase of CXCL2 production in mouse BMDM after 6 hrs by ELISA in presence of TLR4/MD2 Ab; assay type: functional
Mus musculus [4] = assay: Stimulation of innate immune response in Kunming mouse assessed as increase of IL-6 level in peritoneal lavage at 10 mg/kg, ip after 5 hrs; assay type: functional, organism-based; design: dose 10 mg/kg
Method in brief: (§2)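 Female Kunming mice (18−22 g) received a single ip injection of peptide at 10 mg/kg in sterile saline. Peritoneal lavage was collected in 2 mL of cold sterile saline 5 h later, and cytokines and chemokines were measured by ELISA. Data are mean ± SD from four mice, compared by unpaired t test.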

Mus musculus [5] = assay: Stimulation of innate immune response in Kunming mouse assessed as protection against CLP-induced mortality by measuring survival rate at 10 mg/kg, ip administered 2 hrs before bacterial infection measured up to 7 days; assay type: functional; settings: route intraperitoneal
[6] = Increase of CXCL1 protein level in mouse BMDM at 10 ug/ml after 18 hrs by ELISA; assay type: functional
Method in brief: (§3)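 Bone marrow-derived macrophages (RPMI 1640, 10% FCS, 20% L929-conditioned medium) stimulated with peptide for 18 h. Cytokines and chemokines in culture supernatant quantified by sandwich ELISA. Mean ± SD from three independent experiments, unpaired t test.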

Mus musculus [7] = assay: Stimulation of innate immune response in Kunming mouse assessed as protection against Pseudomonas aeruginosa ATCC 27853-induced mortality by measuring survival rate at 10 mg/kg, ip administered 5 hrs before bacterial infection measured up to 7 days; assay type: functional; settings: route intraperitoneal
Method in brief: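 Female Kunming mice (18−22 g) received a single ip dose in sterile saline 5 h before ip challenge with P. aeruginosa 27853 (8 × 10^7 CFU/mouse; n = 8) or S. aureus 25923 (2 × 10^8 CFU/mouse; n = 10). Mice were checked every 6 h for up to 7 days, with a humane end point. Curves were compared by log-rank test.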

BMDM [8] = assay: Increase of TNFalpha protein level in mouse BMDM at 20 ug/ml after 18 hrs by ELISA; assay type: functional; method in brief: as §3
BMDM [9] = assay: Increase of IL-1Ra protein level in mouse BMDM at 20 ug/ml after 18 hrs by ELISA; assay type: functional; method in brief: as §3
BMDM [10] = assay: Induction of CCL2 mRNA up-regulation in mouse BMDM at 20 ug/ml after 3 hrs by qRT-PCR analysis; assay type: functional
Method in brief: (§4)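 Murine BMDMs stimulated with peptide, then target mRNA quantified by qRT-PCR. Expression normalized to GAPDH, with untreated cells set to 1.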

RAW264.7 [11] = assay: Inhibition of PGN-induced TNFalpha production in mouse RAW264.7 cells 2 to 50 ug/ml after 6 hrs by ELISA; assay type: functional, cell-based
Mus musculus [12] = assay: Stimulation of innate immune response in bacteria infected Kunming mouse assessed as eradicate invading bacteria at 10 mg/kg, ip after 8 hrs; assay type: functional, organism-based; design: dose 10 mg/kg
THP-1 = assay: Increase of cytokine production in PMA-differentiated human THP1 cells by ELISA; assay type: functional, cell-based
[13] = Increase of IL-10 protein level in mouse BMDM at 10 ug/ml after 18 hrs by ELISA; assay type: functional; method in brief: as §3
Mus musculus [14] = assay: Stimulation of innate immune response in Kunming mouse assessed as increase of IL-1beta level in peritoneal lavage at 10 mg/kg, ip after 5 hrs; assay type: functional, organism-based; design: dose 10 mg/kg; method in brief: as §2
BMDM [15] = assay: Induction of CXCL11 mRNA up-regulation in mouse BMDM at 20 ug/ml after 3 hrs by qRT-PCR analysis; assay type: functional; method in brief: as §4
Mus musculus [16] = assay: Stimulation of innate immune response in ip dosed Kunming mouse assessed as protection against Escherichia coli ATCC 25922-induced mortality by measuring survival rate measured up to 7 days; assay type: functional, organism-based
Method in brief: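 Kunming mice were challenged ip with E. coli 25922 at 2.5 × 10^8 CFU/mouse (n = 10). A single ip dose of peptide, from 1 to 10 mg/kg in sterile saline, was given 5 h before infection. Survival was followed for up to 7 days and compared by log-rank test.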

BMDM [17] = assay: Increase of CXCL2 production in mouse BMDM after 6 hrs by ELISA in presence of WRW4; assay type: functional
Mus musculus [18] = assay: Stimulation of innate immune response in Kunming mouse assessed as increase of IL-10 level in peritoneal lavage at 10 mg/kg, ip after 5 hrs; assay type: functional, organism-based; design: dose 10 mg/kg; method in brief: as §2
Mus musculus [19] = assay: Stimulation of innate immune response in Kunming mouse assessed as increase of monocytes/macrophages in peritoneal lavage at 10 mg/kg, ip after 5 hrs; assay type: functional, organism-based; design: dose 10 mg/kg; method in brief: as §1
[20] = Induction of IL-1Ra mRNA up-regulation in mouse BMDM at 20 ug/ml after 3 hrs by qRT-PCR analysis relative to control; assay type: functional; method in brief: as §4
Mus musculus [21] = assay: Stimulation of innate immune response in Kunming mouse assessed as increase of CXCL2 level in peritoneal lavage at 10 mg/kg, ip after 5 hrs; assay type: functional, organism-based; design: dose 10 mg/kg; method in brief: as §2
BMDM [22] = assay: Increase of CXCL2 production in mouse BMDM after 6 hrs by ELISA in presence of pertussis toxin; assay type: functional
Method in brief: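 BMDMs (bone marrow cells in RPMI 1640 with 10% FCS and 20% L929-conditioned medium) were preincubated 30 min with pertussis toxin (100 ng/mL), then stimulated with peptide for 6 h. CXCL2 in the supernatant was measured by ELISA. Mean ± SEM from three independent experiments, unpaired t test.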

RAW264.7 [23] = assay: Inhibition of LPS-induced IL-6 production in mouse RAW264.7 cells 2 to 50 ug/ml after 6 hrs by ELISA; assay type: functional, cell-based
Mus musculus [24] = assay: Stimulation of innate immune response in Kunming mouse assessed as protection against drug-resistant Pseudomonas aeruginosa-induced mortality by measuring survival rate at 10 mg/kg, ip administered 5 hrs before bacterial infection measured up to 7 days; assay type: functional; settings: route intraperitoneal
Method in brief: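 Female Kunming mice (18−22 g) were dosed ip in sterile saline at 10 mg/kg, 5 h before ip challenge with clinical drug-resistant isolates: E. coli (n = 12), P. aeruginosa (n = 10) or S. aureus (n = 15). Survival was recorded for up to 7 days, with checks every 6 h and euthanasia by CO2 at the humane end point.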

[25] = Increase of CXCL2 production in mouse BMDM after 6 hrs by ELISA in presence of p38 MAPK inhibitor SB-202190; assay type: functional
[26] = Increase of IL-1Ra protein level in mouse BMDM at 10 ug/ml after 18 hrs by ELISA; assay type: functional; method in brief: as §3
Mus musculus [27] = assay: Stimulation of innate immune response in Kunming mouse infected with Pseudomonas aeruginosa ATCC 27853 assessed as effect on IL-6 production in peritoneal lavage at 10 mg/kg, ip after 5 hrs by ELISA; assay type: functional, organism-based; design: dose 10 mg/kg

Compound: CC[C@H](C)[C@H](NC(=O)[C@@H](NC(=O)[C@H](CCCNC(=N)N)NC(=O)[C@@H]1CCCN1C(=O)[C@H](CCCCN)NC(=O)[C@H](CCCCN)NC(=O)[C@H](Cc1ccccc1)NC(=O)[C@H](Cc1ccccc1)NC(=O)[C@H](CCCCN)NC(=O)[C@H](CCCCN)NC(=O)[C@H](C)NC(=O)[C@H](CCCNC(=N)N)NC(=O)[C@H](CCCCN)NC(=O)[C@H](CCCCN)NC(=O)[C@@H](NC(=O)[C@H](CO)NC(=O)[C@H](CC(N)=O)NC(=O)[C@H](CCCCN)NC(=O)[C@H](CC(C)C)NC(=O)[C@H](CCCCN)NC(=O)[C@H](CCCCN)NC(=O)[C@H](Cc1ccccc1)NC(=O)[C@H](Cc1ccccc1)NC(=O)[C@@H](N)CCCCN)C(C)C)C(C)C)C(=O)NCC(=O)N[C@H](C(=O)N[C@@H](CO)C(=O)N[C@H](C(=O)N1CCC[C@H]1C(=O)N[C@@H](Cc1ccccc1)C(=O)O)[C@@H](C)CC)C(C)C (H-KFFKKLKNSVKKRAKKFFKKPRVIGVSIPF-OH)
- Activity (Mus musculus [1]): Active
- Activity (Mus musculus [2]): inactive
- Activity (BMDM [3]): inactive
- Activity (Mus musculus [4]): inactive
- survival at 10 mg/kg (Mus musculus [5]): 40%
- Activity [6]: 269 pg/mL
- survival at 10 mg/kg (Mus musculus [7]): > 85%
- Activity (BMDM [8]): inactive
- Activity (BMDM [9]): Active
- Activity (BMDM [10]): Active
- inhibition (RAW264.7 [11]): inactive
- Activity (Mus musculus [12]): inactive
- Activity (THP-1): Active
- Activity [13]: 156 pg/mL
- Activity (Mus musculus [14]): inactive
- Activity (BMDM [15]): Active
- Activity (Mus musculus [16]): Dose-dependent effect
- Activity (BMDM [17]): Active
- Activity (Mus musculus [18]): Active
- Activity (Mus musculus [19]): Active
- fold change (FC) [20]: 25
- Activity (Mus musculus [21]): Active
- Activity (BMDM [22]): inactive
- inhibition (RAW264.7 [23]): Active
- survival at 10 mg/kg (Mus musculus [24]): 95%
- Activity [25]: 464.9 pg/mL
- Activity [26]: 232 pg/mL
- Activity (Mus musculus [27]): inactive
